Converted amounts (≈) assume the structure as drawn. The source made the active and inactive calls. The rule behind the calls is not given here.
Columns and labels:
Leishmania mexicana [1] = test: Antileishmanial activity against Leishmania mexicana MHOM/MX/00/Tab3 promastigotes at 100 ug/ml after 48 hrs by hemocytometer; format: functional, organism-based
Leishmania mexicana [2] = test: Antileishmanial activity against Leishmania mexicana MNYC/BZ/62/M379 infected in BALB/c mouse macrophage assessed as growth inhibition at 100 ug/ml after 6 days by hemocytometer; format: functional; conditions: MNYC/BZ/62/M379, 144 h
Outline: (§1)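 Peritoneal resident macrophages from male BALB/c mice (20-25 g) were pooled, washed, plated at 10^6 cells/ml, and left to adhere for 24 h at 32°C in 5% CO2. Adherent cells were infected with 10^7 mid-log amastigote-like forms for 48 h, then washed. Drug was given at 0.01-100 µg/ml for 3, 6, 9 or 12 days at 32°C. After removal, plates moved to 26°C; released promastigotes were hemacytometer-counted 6 days later. Inhibition = 100 x (Tc − Tp)/Tc; triplicate.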

Leishmania mexicana [3] = test: Antileishmanial activity against Leishmania mexicana MHOM/MX/00/Tab3 infected in BALB/c mouse macrophage assessed as growth inhibition at 10 ug/ml after 6 days by hemocytometer; format: functional
Outline: (§2)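 Resident peritoneal macrophages from male BALB/c mice were plated at 10^6 cells/ml and incubated for 24 h at 32°C in 5% CO2. Adherent cells were infected with 10^7 mid-log amastigote-like forms for 48 h at 32°C, then washed. Drug was applied for 6 days at 32°C, then replaced with drug-free medium and shifted to 26°C. Released promastigotes were counted by hemacytometer 6 days later, in triplicate. Inhibition = 100×(Tc−Tp)/Tc versus untreated.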

Leishmania mexicana [4] = test: Antileishmanial activity against Leishmania mexicana MHOM/MX/00/Tab3 promastigotes measured on day 6 by hemocytometer; format: functional; conditions: MHOM/MX/00/Tab3, 144 h, read-out: ED50 (the source's name)
Outline: (§3)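 Promastigotes were cultured cell-free at 26°C in DMEM with 10% heat-inactivated FCS, with hydroxyurea at 0.01-100 µg/ml. Density was counted by hemacytometer every other day, and inhibition versus untreated control was taken on day 6 of culture.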

Leishmania mexicana [5] = test: Cell cycle arrest in Leishmania mexicana assessed as accumulation at G2/M phase at 10 ug/ml after 48 hrs by fluorescence-activated cell sorter; format: functional, organism-based
Outline: (§4)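 Mid-log promastigotes were exposed 48 h at 26°C to 1, 10 or 100 µg/ml, washed in PBS with 0.02 M EDTA, and fixed in cold methanol for 24 h. They were then stained 20 min at 25°C with RNase I (50 µg/ml) and PI (25 µg/ml), kept on ice, and analysed by FACS for DNA content.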

Leishmania mexicana [6] = test: Cell cycle arrest in Leishmania mexicana assessed as accumulation at G2/M phase at 1 ug/ml after 48 hrs by fluorescence-activated cell sorter; format: functional, organism-based; outline: as §4
Leishmania mexicana [7] = test: Antileishmanial activity against Leishmania mexicana promastigotes assessed as parasite burden at 10 ug/ml after 8 days by hemacytometer
Leishmania mexicana [8] = test: Antileishmanial activity against Leishmania mexicana MHOM/MX/00/Tab3 promastigotes at 10 ug/ml after 48 hrs by hemocytometer; format: functional, organism-based
Leishmania mexicana [9] = test: Antileishmanial activity against Leishmania mexicana infected in BALB/c mouse macrophage assessed as growth inhibition at 10 ug/ml after 3 days by hemocytometer; format: functional; conditions: 72 h; outline: as §1
Leishmania mexicana [10] = test: Antileishmanial activity against Leishmania mexicana MNYC/BZ/62/M379 promastigotes assessed as survival rate after 6 days by hemocytometer; format: functional
Outline: (§5)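 Promastigotes were grown cell-free at 26°C in DMEM with 10% heat-inactivated FCS, with drug at 0.01–100 µg/ml. Parasite density was counted by hemacytometer every other day, and the value was taken on day 6. Data were recorded in triplicate, and experiments were run four times.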

Leishmania mexicana [11] = test: Antileishmanial activity against Leishmania mexicana infected in BALB/c mouse macrophage assessed as growth inhibition at 0.01 ug/ml after 3 days by hemocytometer; format: functional; conditions: 72 h; outline: as §1
Leishmania mexicana [12] = test: Antileishmanial activity against Leishmania mexicana MHOM/MX/00/Tab3 infected in BALB/c mouse macrophage measured on day 6 by hemocytometer; format: functional; conditions: MHOM/MX/00/Tab3, 144 h, read-out: ED50 (the source's name); outline: as §1
Leishmania mexicana [13] = test: Antileishmanial activity against Leishmania mexicana infected in BALB/c mouse macrophage assessed as growth inhibition at 100 ug/ml after 3 days by hemocytometer; format: functional, organism-based; outline: as §1
Leishmania mexicana [14] = test: Antileishmanial activity against Leishmania mexicana MHOM/MX/00/Tab3 infected in BALB/c mouse macrophage assessed as growth inhibition at 1 ug/ml after 6 days by hemocytometer; format: functional; outline: as §2
Leishmania mexicana [15] = test: Antileishmanial activity against Leishmania mexicana infected in BALB/c mouse macrophage assessed as growth inhibition at 1 ug/ml after 3 days by hemocytometer; format: functional; conditions: 72 h; outline: as §1
Leishmania mexicana [16] = test: Antileishmanial activity against Leishmania mexicana MHOM/MX/00/Tab3 infected in BALB/c mouse macrophage assessed as growth inhibition at 100 ug/ml after 6 days by hemocytometer; format: functional; conditions: MHOM/MX/00/Tab3, 144 h; outline: as §1
Leishmania mexicana [17] = test: Antileishmanial activity against Leishmania mexicana MNYC/BZ/62/M379 promastigotes at 100 ug/ml after 48 hrs by hemocytometer; format: functional, organism-based
Leishmania mexicana [18] = test: Antileishmanial activity against Leishmania mexicana promastigotes assessed as parasite burden at 100 ug/ml after 8 days by hemacytometer
Leishmania mexicana [19] = test: Antileishmanial activity against Leishmania mexicana MNYC/BZ/62/M379 infected in BALB/c mouse macrophage assessed as growth inhibition at 10 ug/ml after 6 days by hemocytometer; format: functional; outline: as §2
Leishmania mexicana [20] = test: Antileishmanial activity against Leishmania mexicana MNYC/BZ/62/M379 promastigotes at 10 ug/ml after 48 hrs by hemocytometer; format: functional, organism-based
Leishmania mexicana [21] = test: Antileishmanial activity against Leishmania mexicana MNYC/BZ/62/M379 infected in BALB/c mouse macrophage assessed as growth inhibition at 1 ug/ml after 6 days by hemocytometer; format: functional; outline: as §2
Leishmania mexicana [22] = test: Antileishmanial activity against Leishmania mexicana MNYC/BZ/62/M379 infected in BALB/c mouse macrophage measured on day 6 by hemocytometer; format: functional; conditions: MNYC/BZ/62/M379, 144 h, read-out: ED50 (the source's name); outline: as §1
Leishmania mexicana [23] = test: Antileishmanial activity against Leishmania mexicana MHOM/MX/00/Tab3 promastigotes assessed as survival rate after 6 days by hemocytometer; format: functional; outline: as §5
Leishmania mexicana [24] = test: Antileishmanial activity against Leishmania mexicana infected in BALB/c mouse macrophage assessed as growth inhibition at 0.1 ug/ml after 3 days by hemocytometer; format: functional; conditions: 72 h; outline: as §1
Leishmania mexicana [25] = test: Antileishmanial activity against Leishmania mexicana infected in BALB/c mouse macrophage assessed as growth inhibition at 0.1 ug/ml after 12 days by hemocytometer; format: functional; conditions: 288 h; outline: as §1
Leishmania mexicana [26] = test: Antileishmanial activity against Leishmania mexicana infected in BALB/c mouse macrophage assessed as growth inhibition at 1 ug/ml after 12 days by hemocytometer; format: functional; conditions: 288 h; outline: as §1
Leishmania mexicana [27] = test: Antileishmanial activity against Leishmania mexicana promastigotes assessed as parasite burden at 1 ug/ml after 8 days by hemacytometer
Leishmania mexicana [28] = test: Cell cycle arrest in Leishmania mexicana assessed as accumulation at G2/M phase at 100 ug/ml after 48 hrs by fluorescence-activated cell sorter; format: functional, organism-based; outline: as §4
Leishmania mexicana [29] = test: Antileishmanial activity against Leishmania mexicana MNYC/BZ/62/M379 promastigotes measured on day 6 by hemocytometer; format: functional; conditions: MNYC/BZ/62/M379, 144 h, read-out: ED50 (the source's name); outline: as §3
Leishmania mexicana [30] = test: Antileishmanial activity against Leishmania mexicana infected in BALB/c mouse macrophage assessed as growth inhibition at 0.01 ug/ml after 12 days by hemocytometer; format: functional; conditions: 288 h; outline: as §1
Leishmania mexicana [31] = test: Antileishmanial activity against Leishmania mexicana infected in BALB/c mouse macrophage assessed as growth inhibition at 10 ug/ml after 12 days by hemocytometer; format: functional; conditions: 288 h; outline: as §1
Leishmania mexicana [32] = test: Antileishmanial activity against Leishmania mexicana MHOM/MX/00/Tab3 infected in BALB/c mouse macrophage assessed as growth inhibition at 25 ug/ml after 6 days by hemocytometer; format: functional, organism-based
Leishmania mexicana [33] = test: Antileishmanial activity against Leishmania mexicana MNYC/BZ/62/M379 infected in BALB/c mouse macrophage assessed as growth inhibition at 25 ug/ml after 6 days by hemocytometer; format: functional, organism-based

Molecule: NC(=O)NO [HYDROXYUREA]
- Activity (Leishmania mexicana [1]): Active
- inhibition at 100 µg/mL (Leishmania mexicana [2]): 100%
- inhibition at 10 µg/mL (Leishmania mexicana [3]; MHOM/MX/00/Tab3, 144 h): 100%
- EC50 (Leishmania mexicana [4]): 0.05 µg/mL (≈ 0.657 µM)
- Activity (Leishmania mexicana [5]): Active
- Activity (Leishmania mexicana [6]): inactive
- Activity (Leishmania mexicana [7]): 4.3 ×10⁶ /ml
- Activity (Leishmania mexicana [8]): Active
- inhibition at 10 µg/mL (Leishmania mexicana [9]): 93%
- Survival (Leishmania mexicana [10]): 11.6%
- inhibition at 0.01 µg/mL (Leishmania mexicana [11]): 44%
- EC50 (Leishmania mexicana [12]): 0.015 µg/mL (≈ 0.197 µM)
- inhibition (Leishmania mexicana [13]): Active
- inhibition at 1 µg/mL (Leishmania mexicana [14]; MHOM/MX/00/Tab3, 144 h): 96%
- inhibition at 1 µg/mL (Leishmania mexicana [15]): 87%
- inhibition at 100 µg/mL (Leishmania mexicana [16]): 100%
- Activity (Leishmania mexicana [17]): Active
- Activity (Leishmania mexicana [18]): 0 mL⁻¹
- inhibition at 10 µg/mL (Leishmania mexicana [19]; MNYC/BZ/62/M379, 144 h): 100%
- Activity (Leishmania mexicana [20]): Active
- inhibition at 1 µg/mL (Leishmania mexicana [21]; MNYC/BZ/62/M379, 144 h): 94%
- EC50 (Leishmania mexicana [22]): 0.015 µg/mL (≈ 0.197 µM)
- Survival (Leishmania mexicana [23]): 3.1%
- inhibition at 0.1 µg/mL (Leishmania mexicana [24]): 72%
- inhibition at 0.1 µg/mL (Leishmania mexicana [25]): 85%
- inhibition at 1 µg/mL (Leishmania mexicana [26]): 94%
- Activity (Leishmania mexicana [27]): 8.5 ×10⁶ /ml
- Activity (Leishmania mexicana [28]): Active
- EC50 (Leishmania mexicana [29]): 0.05 µg/mL (≈ 0.657 µM)
- inhibition at 0.01 µg/mL (Leishmania mexicana [30]): 67%
- inhibition at 10 µg/mL (Leishmania mexicana [31]): 98%

Molecule: MEGLUMINE ANTIMONATE
- inhibition (Leishmania mexicana [3]): 54%
- inhibition (Leishmania mexicana [14]): 32%
- inhibition (Leishmania mexicana [19]): 69%
- inhibition (Leishmania mexicana [21]): 33%
- inhibition (Leishmania mexicana [32]): 77%
- inhibition (Leishmania mexicana [33]): 93%

From ChEMBL document CHEMBL1275525, “Activity of hydroxyurea against Leishmania mexicana” (2008)
